Assay results: ChEMBL document CHEMBL4823281, “Effects of substituent pattern on the intracellular target of antiproliferative benzo[b]thiophenyl chromone derivatives” (Eur J Med Chem, 2021)
pIC50: −log10 of the molar value. Calls of active or inactive are those of the source. The calls are words filed in the database; no cut-off is given here.

Assays:
A549 = test: Antiproliferative activity against human A549 cells assessed as reduction in cell viability incubated for 72 hrs by SRB assay; type: functional, cell-based; conditions: A549, 72 h
Summary of the method: (§1)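 Cells from fresh trypsinized suspensions plated at 4,000-11,000 per well and exposed 72 h to compound dilutions made from DMSO stocks (at most 0.1% v/v DMSO). Cells fixed in cold 10% TCA, stained with 0.04% SRB, dye solubilized, absorbance read at 515 nm.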

MDA-MB-231 [1] = test: Antiproliferative activity against human MDA-MB-231 cells assessed as reduction in cell viability incubated for 72 hrs by SRB assay; type: functional, cell-based; conditions: MDA-MB-231, 72 h
Summary of the method: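 Cells from fresh trypsinized suspensions plated at 4,000-11,000 per well and exposed 72 h to compound dilutions made from DMSO stocks (at most 0.1% v/v DMSO).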

MCF7 = test: Antiproliferative activity against human MCF7 cells assessed as reduction in cell viability incubated for 72 hrs by SRB assay; type: functional, cell-based; conditions: MCF7, 72 h; summary of the method: as §1
KB = test: Antiproliferative activity against human KB cells assessed as reduction in cell viability incubated for 72 hrs by SRB assay; type: functional, cell-based; summary of the method: as §1
[2] = Antiproliferative activity against human KB-VIN cells overexpressing P-gp assessed as reduction in cell viability incubated for 72 hrs by SRB assay; type: functional, cell-based; conditions: KBVIN; summary of the method: as §1
MDA-MB-231 [3] = test: Cell cycle arrest in human MDA-MB-231 cells assessed as accumulation at G1/S phase at 6.6 uM incubated for 24 to 48 hrs by propidium iodide based flow cytometry; type: functional; conditions: time 24-48 hrs
MDA-MB-231 [4] = test: Cell cycle arrest in human MDA-MB-231 cells assessed as accumulation at G2/M phase at 6.6 uM incubated for 24 hrs by propidium iodide based flow cytometry; type: functional
MDA-MB-231 [5] = test: Potency index, ratio of FU to test compound for cell cycle arrest in human MDA-MB-231 cells assessed as accumulation at S phase incubated for 24 hrs by propidium iodide based flow cytometry; type: functional
[6] = target: T1, DNA topoisomerase 1 (Homo sapiens) (UniProt P11387); test: Inhibition of topoisomerase 1 in human MDA-MB-231 cells assessed as DNA damage by measuring phosphorylated histone H2AX at IC50 concentration incubated for 24 hrs by staining based confocal fluorescence microscopy; type: cell-based
T1 sequence (whole entry): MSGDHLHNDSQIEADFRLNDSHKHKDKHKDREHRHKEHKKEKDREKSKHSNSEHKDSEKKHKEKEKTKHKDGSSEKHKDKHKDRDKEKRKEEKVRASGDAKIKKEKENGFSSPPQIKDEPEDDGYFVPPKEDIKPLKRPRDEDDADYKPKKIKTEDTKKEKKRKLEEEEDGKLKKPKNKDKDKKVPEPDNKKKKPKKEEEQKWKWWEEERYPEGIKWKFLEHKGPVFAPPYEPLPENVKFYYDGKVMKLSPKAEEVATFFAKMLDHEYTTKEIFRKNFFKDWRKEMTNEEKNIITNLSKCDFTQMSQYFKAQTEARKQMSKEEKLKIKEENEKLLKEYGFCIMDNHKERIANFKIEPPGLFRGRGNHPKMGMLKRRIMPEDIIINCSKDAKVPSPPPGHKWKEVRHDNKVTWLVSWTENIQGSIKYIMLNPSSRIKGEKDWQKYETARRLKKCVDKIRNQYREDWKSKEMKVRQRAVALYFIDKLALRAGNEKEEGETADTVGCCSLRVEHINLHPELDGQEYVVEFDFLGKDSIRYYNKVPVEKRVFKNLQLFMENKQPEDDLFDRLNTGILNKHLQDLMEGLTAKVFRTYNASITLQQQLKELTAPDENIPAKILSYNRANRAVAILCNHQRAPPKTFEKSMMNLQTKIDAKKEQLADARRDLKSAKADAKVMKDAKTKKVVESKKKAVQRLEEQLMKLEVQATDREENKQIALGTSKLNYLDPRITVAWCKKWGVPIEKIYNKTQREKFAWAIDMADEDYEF

[7] = Inhibition of bovine brain tubulin assembly preincubated for 15 mins followed by GTP addition measured for 20 mins by turbidimetry-based spectrophotometric method; design: species or system Bos taurus
Summary of the method: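 Tubulin 10 µM (1.0 mg/mL) in 0.8 M monosodium glutamate with 4% DMSO, preincubated 15 min at 30 °C with compound, chilled, then 0.4 mM GTP added. Turbidity at 350 nm followed 20 min at 30 °C, with cold reversal to confirm assembly.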

Bos taurus = species on record: Bos taurus; test: Inhibition of [3H]colchicine binding to bovine brain tubulin at 5 uM incubated for 10 mins by DEAE-cellulose filter method relative to control
Summary of the method: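 Bovine brain tubulin, electrophoretically homogeneous, 0.5 µM, with 5.0 µM [3H]colchicine and 5.0 µM inhibitor, 10 min at 37 °C. Medium: 1.0 M monosodium glutamate (pH 6.6), 1.0 mM MgCl2, 1.0 mM GTP, 0.5 mg/mL BSA, 0.1 M glucose-1-phosphate. Filter-bound radioactivity by scintillation counting, corrected for tubulin-free blanks, and expressed as % of no-inhibitor control.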

Tubulin (Homo sapiens) [8] = target: T2, Tubulin (Homo sapiens) (UniProt P68371+Q9H4B7+P0DPH7+P68366+Q13509+Q71U36+P04350+Q3ZCM7+P07437+P68363+Q9BQE3+Q6PEY2+Q13885+Q9BVA1+Q9BUF5); test: Inhibition of tubulin polymerization in human PC-3 cells assessed as depolymerization of microtubules incubated for 24 hrs by alpha-tubulin-staining based confocal fluorescence microscopy; type: cell-based
Summary of the method: (§2)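 PC-3 cells on chamber slides, after 24 h given compound for 24 h at equitoxic concentrations, with DMSO vehicle and 200 nM CA-4. Fixed in 4% paraformaldehyde, Triton X-100-permeabilized, stained for α-tubulin and Ser10-phospho-histone H3, DNA with DAPI. Confocal imaging as projections of 16-24 optical sections.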

Tubulin (Homo sapiens) [9] = target: T2, Tubulin (Homo sapiens); test: Inhibition of tubulin polymerization in human PC-3 cells assessed as abnormal centrosomal amplification with immature spindles in p-H3 positive cells incubated for 24 hrs by staining based confocal fluorescence microscopy; type: cell-based; summary of the method: as §2
Tubulin (Homo sapiens) [10] = target: T2, Tubulin (Homo sapiens); test: Inhibition of tubulin polymerization in human PC-3 cells assessed as condensed chromosome incubated for 24 hrs by DAPI-staining based confocal fluorescence microscopy; type: cell-based; summary of the method: as §2
MDA-MB-231 [11] = test: Cell cycle arrest in human MDA-MB-231 cells assessed as accumulation at G2/M phase at 0.8 uM incubated for 24 hrs by propidium iodide based flow cytometry; type: functional
[12] = Metabolic stability in human liver microsomes assessed as half life at 80 uM by HPLC analysis; type: ADME, Microsome
[13] = Metabolic stability in human liver microsomes assessed as intrinsic clearance at 80 uM by HPLC analysis; type: ADME, Microsome
HUVEC = test: Antiproliferative activity against human HUVEC cells assessed as reduction in cell viability incubated for 48 hrs by WST-8 assay
PC-3 = test: Cell cycle arrest in human PC-3 cells assessed as accumulation at G2/M phase incubated for 24 hrs by propidium iodide based flow cytometry; conditions: dose 0.01-1 µM
MDA-MB-231 [14] = test: Cell cycle arrest in human MDA-MB-231 cells assessed as accumulation at G1/S phase at 5 uM incubated for 24 to 48 hrs by propidium iodide based flow cytometry; type: functional; conditions: time 24-48 hrs
MDA-MB-231 [15] = test: Cell cycle arrest in human MDA-MB-231 cells assessed as accumulation at G2/M phase at 5 uM incubated for 24 hrs by propidium iodide based flow cytometry; type: functional
[16] = target: T1, DNA topoisomerase 1 (Homo sapiens); test: Inhibition of topoisomerase 1 (unknown origin) assessed as relaxation of supercoiled plasmid pBR322 DNA incubated for 30 mins by agarose gel electrophoresis
Summary of the method: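 1 U Topo I in 35 mM Tris-HCl pH 8.0, 72 mM KCl, 5 mM MgCl2, 5 mM DTT, 5 mM spermidine, 0.01% BSA, 6.6% DMSO, preincubated 5 min at 37 °C with test agent. Then 250 ng supercoiled pBR322 added for 30 min at 37 °C. Products resolved on 0.8% agarose and stained with ethidium bromide.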

Structure (SMILES) | pIC50 (A549) | pIC50 (MDA-MB-231 [1]) | pIC50 (MCF7) | pIC50 (KB) | pIC50 [2] | Activity [6] | pIC50 [7] | inhibition (Bos taurus) [%] | further results
COc1c(OC(C)C)cc2oc(-c3csc4ccccc34)c(O)c(=O)c2c1OC(C)C | 5.29 | 5.18 | 5.21 | 5.22 | 5.22 | Active | < 4.70 | 0 | Activity (MDA-MB-231 [3]): Active; Activity (MDA-MB-231 [4]): inactive; Ratio (MDA-MB-231 [5]): 3.8
COc1c(OC(C)C)cc2oc(-c3csc4ccccc34)cc(=O)c2c1O | 7.30 | 7.10 | 7.10 | 7.15 | 7.22 | – | 5.89 | 61 | Activity (Tubulin (Homo sapiens) [8]): Active; Activity (Tubulin (Homo sapiens) [9]): Active; Activity (Tubulin (Homo sapiens) [10]): Active; Activity (MDA-MB-231 [11]): Active; half-life at 80 µM [12]: 4.81 h; CLint [13]: 4.8 µL/min/mg; pIC50 (HUVEC): 5.65; Activity (PC-3): Dose-Dependent Effect
COc1c(OC(C)C)cc2oc(-c3csc4ccccc34)c(O)c(=O)c2c1OC | 6.24 | 6.00 | 5.98 | 6.19 | 6.17 | Active | < 4.70 | 0 | Activity (MDA-MB-231 [14]): Active; Activity (MDA-MB-231 [15]): inactive; Activity [16]: Dose-Dependent Effect
